From ChEMBL document CHEMBL3576830, “Exploiting the Polypharmacology of ß-Carbolines to Disrupt O. volvulus Molting” (ACS Med Chem Lett, 2015) come the findings set out here.

Each structure is given as a SMILES string. Calls of active or inactive are those of the source. The rule behind the calls is not given here.

Data set [1] has as its target T1, Chitinase (Onchocerca volvulus) (UniProt Q25615).
T1 sequence (whole entry): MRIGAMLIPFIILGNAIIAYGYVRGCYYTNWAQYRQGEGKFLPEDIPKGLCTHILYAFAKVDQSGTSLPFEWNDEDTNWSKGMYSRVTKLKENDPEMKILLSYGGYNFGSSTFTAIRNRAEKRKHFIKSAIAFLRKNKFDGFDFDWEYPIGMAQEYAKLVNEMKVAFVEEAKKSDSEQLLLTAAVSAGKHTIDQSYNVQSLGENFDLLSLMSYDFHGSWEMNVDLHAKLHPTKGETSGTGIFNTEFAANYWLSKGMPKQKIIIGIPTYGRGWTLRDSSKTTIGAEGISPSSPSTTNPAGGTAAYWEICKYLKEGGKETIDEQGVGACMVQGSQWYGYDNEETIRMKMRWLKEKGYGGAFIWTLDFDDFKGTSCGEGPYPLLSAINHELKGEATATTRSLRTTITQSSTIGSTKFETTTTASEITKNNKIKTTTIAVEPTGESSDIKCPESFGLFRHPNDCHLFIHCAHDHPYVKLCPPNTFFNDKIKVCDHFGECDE
The data set can be described thus: Inhibition of L3 larval stage of Onchocerca volvulus chitinase using 4-methylumbelliferyl-N-N'-N''-beta-chitotrioside as substrate assessed as release of 4-methylumbelliferone at 10 uM measured for 10 mins by fluorescence assay. The format is tissue-based. The method, boiled down:
(§1)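 OvCHT1 activity read by fluorescence, inhibitors tested at 10 and 5 μM.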

The subject of data set [2] is Onchocerca volvulus. As to the kind of experiment: Antionchocerciasis activity against L3 larval stage of Onchocerca volvulus assessed as inhibition of parasite molting at 10 uM treated for 24 hrs prior to complete medium and PBMC addition measured after 6 days by inverted microscopic analysis. Type of data set: functional. The method, boiled down: (§2)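 O. volvulus L3 larvae in wells, 2−3 wells per condition with on average 5−10 larvae each, exposed to inhibitor. Molting counted and expressed as percent molting.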

Data set [3] relates to HEK-293T. As to the kind of experiment: Cytotoxicity against HEK293T/17 cells at 5 uM after 0.5 to 24 hrs by MTS assay. Type of data set: cell-based. Conditions: human.
Data set [4] addresses T2, Endochitinase (Brugia malayi) (UniProt P29030).
T2 sequence (whole entry): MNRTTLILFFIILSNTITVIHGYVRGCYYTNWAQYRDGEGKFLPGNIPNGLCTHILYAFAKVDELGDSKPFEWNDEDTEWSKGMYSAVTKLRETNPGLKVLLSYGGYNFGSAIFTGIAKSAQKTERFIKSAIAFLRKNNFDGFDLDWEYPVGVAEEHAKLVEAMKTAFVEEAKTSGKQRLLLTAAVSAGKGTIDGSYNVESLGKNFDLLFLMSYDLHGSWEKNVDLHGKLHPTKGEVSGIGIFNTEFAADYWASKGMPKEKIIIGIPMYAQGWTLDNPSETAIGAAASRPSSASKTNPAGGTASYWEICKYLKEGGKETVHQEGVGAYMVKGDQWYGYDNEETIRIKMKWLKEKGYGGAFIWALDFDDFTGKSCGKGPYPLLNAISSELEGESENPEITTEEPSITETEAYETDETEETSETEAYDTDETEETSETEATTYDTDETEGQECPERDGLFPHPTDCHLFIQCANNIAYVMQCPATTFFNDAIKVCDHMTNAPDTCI
The data set can be described thus: Inhibition of Brugia malayi chitinase using 4-methylumbelliferyl-N-N'-N''-beta-chitotrioside as substrate assessed as release of 4-methylumbelliferone at 10 uM measured for 10 mins by fluorescence assay.

Data set [5] concerns HEK-293T. The data set can be described thus: Mitochondrial uncoupling activity in HEK293T/17 cells at 50 uM after 30 mins by TMRE staining-based fluorescence assay. The format is functional, cell-based. Conditions: Homo sapiens. In outline: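 HEK 293T/17 cells incubated with 50 μM compound, then stained with TMRE to detect mitochondrial membrane depolarization, read in a microplate fluorescence assay. Reported as mean fluorescence intensity ± SD (n = 3). Unstained cells served as negative control and 0.5% DMSO as positive control. CCCP served as reference protonophore.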

The target in data set [6] is T3, Chitinase (Onchocerca volvulus, UniProt Q25615).
T3 sequence (Q25615 whole entry): T1 sequence (whole entry)
As to the kind of experiment: Inhibition of L3 larval stage of Onchocerca volvulus chitinase using 4-methylumbelliferyl-N-N'-N''-beta-chitotrioside as substrate assessed as release of 4-methylumbelliferone measured for 10 mins by fluorescence assay.

Data set [7] deals with Onchocerca volvulus. The data set can be described thus: Antionchocerciasis activity against L3 larval stage of Onchocerca volvulus assessed as inhibition of parasite molting at 1 uM treated for 24 hrs prior to complete medium and PBMC addition measured after 6 days by inverted microscopic analysis. Type of data set: functional. In outline:
as §2

The target in data set [8] is T3, Chitinase. The data set can be described thus: Competitive inhibition of L3 larval stage of Onchocerca volvulus chitinase using 4-methylumbelliferyl-N-N'-N''-beta-chitotrioside as substrate assessed as release of 4-methylumbelliferone measured for 10 mins by Dixon plot analysis.
The test system of a further data set is Entamoeba histolytica. The data set can be described thus: Inhibition of Entamoeba histolytica chitinase using 4-methylumbelliferyl-N-N'-N''-beta-chitotrioside as substrate assessed as release of 4-methylumbelliferone at 10 uM measured for 10 mins by fluorescence assay.
In data set [9] the target is T1, Chitinase (Onchocerca volvulus). The data set can be described thus: Inhibition of L3 larval stage of Onchocerca volvulus chitinase using 4-methylumbelliferyl-N-N'-N''-beta-chitotrioside as substrate assessed as release of 4-methylumbelliferone at 5 uM measured for 10 mins by fluorescence assay. In outline:
as §1

Data set [10] relates to Caenorhabditis elegans. As to the kind of experiment: Drug level in late stage L4 Caenorhabditis elegans treated with 2-(Cyclopropylmethyl)-7-methoxy-1-methyl-9H-pyrido[3,4-b]indol-2-ium bromide at 10 uM after 6 hrs by LC-MS analysis. The format is ADME, organism-based. The following applies: in vivo. In outline: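 Late-stage L4 C. elegans were exposed to 10 μM compound (equivalent to 2 nmol/mg worm) for 6 h. Worm homogenates were quantified by LC–MS and expressed as nmol/mg worm, mean ± SD, n = 3.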

The subject of data set [11] is Caenorhabditis elegans. As to the kind of experiment: Drug uptake in late stage L4 Caenorhabditis elegans at 10 uM after 6 hrs by LC-MS analysis. The format is ADME, organism-based. The following applies: in vivo. The method, boiled down: (§3)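 Late-stage L4 C. elegans incubated 6 h with 10 μM inhibitor (equivalent to 2 nmol/mg worm). Worm homogenates quantified by LC−MS and also searched for metabolites (7-O-dealkylation, aromatic ring and N²-oxidation products). Uptake expressed as nmol/mg worm, mean ± SD, n = 3.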

The subject of data set [12] is Onchocerca volvulus. As to the kind of experiment: Antionchocerciasis activity against L3 larval stage of Onchocerca volvulus assessed as prevention of L3 cuticle shedding at 100 uM treated for 24 hrs prior to complete medium and PBMC addition measured after 6 days by inverted microscopic analysis. The format is functional, organism-based. The method, boiled down: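 O. volvulus L3 larvae in 2–3 wells, on average 5–10 larvae per well; read-out is percent molting across the wells.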

The test system of data set [13] is Caenorhabditis elegans. The data set can be described thus: Drug metabolism in late stage L4 Caenorhabditis elegans assessed as formation of 7-methoxy-1-methyl-9H-pyrido[3,4-b]indole at 10 uM after 6 hrs by LC-MS analysis. Type of data set: ADME, organism-based. The following applies: in vivo. In outline: as §3
Data set [14] relates to Caenorhabditis elegans. The data set can be described thus: Drug metabolism in late stage L4 Caenorhabditis elegans assessed as formation of 7-O-dealkylated, aromatic ring, and N2-oxidized metabolite at 10 uM after 6 hrs by LC-MS analysis. The format is ADME, organism-based. Conditions: in vivo. In outline: as §3

In the case of `Cc1nccc2c3ccccc3n(Cc3ccc(Cl)cc3)c12`, the inhibition (in general, how much of the control response was suppressed) in [1] was “inactive”.
As to `Cc1c2[nH]c3cc(OCc4ccc(Cl)cc4)ccc3c2cc[n+]1Cc1ccc(Cl)cc1.[Br-]`, the inhibition entry (in the data set on Onchocerca volvulus [2]; in data set [4]; with Entamoeba histolytica) was “Active” throughout. In addition, the Activity entry in the data set with HEK-293T [3] is given as “Non-toxic”. In the data set with HEK-293T [5], the result was Active. Moreover, the IC50 – broadly, the concentration that gives 50% inhibition – at Chitinase [6] came out at 1.43 µM. Further, the inhibition at 1 µM with Onchocerca volvulus [7] is 27%. Further, the Ki (as a rule, a dissociation constant, usually derived from enzyme kinetics or from competition with a known ligand) at Chitinase [8] was 0.98 µM.
For `Cc1nccc2c3ccccc3n(CC3CC3)c12`, in [9], the inhibition entry was “inactive”.
`COc1ccc2c(c1)[nH]c1c(C)nccc12` [HARMINE]: the inhibition at 10 µM in the data set with Onchocerca volvulus [2] turned out to be 57%. In the data set with Caenorhabditis elegans [10], the Drug uptake stood at 0.052 nmol/mg. Moreover, the inhibition result (in [4]; with Entamoeba histolytica) was “inactive” each time. The result with HEK-293T [5] was Active. For the same compound, the IC50 at Chitinase [6] was determined as 7.06 µM. On Chitinase [8], the Ki came out at 3.78 µM.
Regarding `CCNS(=O)(=O)c1ccc2[nH]c3cnccc3c2c1`, in data set [1], the inhibition result was “inactive”.
In the case of `COc1ccc2c(c1)[nH]c1c(C)[n+](Cc3ccc(Cl)cc3)ccc12.[Br-]`, the inhibition result in the data set with Onchocerca volvulus [2] was “Active”. In the data set with Caenorhabditis elegans [11], this compound showed a Drug uptake of 0.22 nmol/mg. Further, the Activity entry in the data set on HEK-293T [3] is given as “Non-toxic”. Also, the result in the data set with HEK-293T [5] was Active. Further, on Chitinase [6], the IC50 came out at 3.49 µM. Also, in the data set on Onchocerca volvulus [7], the inhibition at 1 µM was 45%.
Take `Cc1nccc2c1[nH]c1cc(OCC3CC3)ccc12`: in data set [1], the inhibition entry was “inactive”.
In the case of `Cc1c2[nH]c3ccccc3c2cc[n+]1CC1CC1`, the inhibition result in [9] was “inactive”.
Regarding `Cc1nccc2c3ccc(OCc4ccc(Cl)cc4)cc3n(Cc3ccc(Cl)cc3)c12`, the inhibition entry (with Onchocerca volvulus [2]; in [4]; with Entamoeba histolytica) was “inactive” throughout. Moreover, the outcome in the data set with HEK-293T [5] was inactive. Besides, on Chitinase [6], the IC50 came to 2.08 µM. For the same compound, in the data set on Onchocerca volvulus [12], the result was Active.
As for `Cc1c2[nH]c3ccccc3c2cc[n+]1C`, the inhibition result in data set [1] is “inactive”.
Turning to `N#CC(C#N)=NNc1cccc(Cl)c1`, in the data set on HEK-293T [5], the result was Active.
Turning to `O=S(=O)(Nc1ccc(Cl)cc1)c1ccc2[nH]c3cnccc3c2c1`, the inhibition entry in [1] is “inactive”.
Take `Cc1nccc2c1[nH]c1ccccc12` [HARMAN]: the inhibition result with Onchocerca volvulus [2] was “inactive”. Further, in the data set with HEK-293T [5], the result was inactive. Besides, on Chitinase [6], the concentration for half-maximal inhibition (IC50) came out at 7.33 µM. Besides, the result with Onchocerca volvulus [12] was Active.
Take `COc1ccc2c(c1)[nH]c1c(C)[n+](CC3CC3)ccc12.[Br-]`: the inhibition result with Onchocerca volvulus [2] is “Active”. In the data set on Caenorhabditis elegans [11], this compound came in with a Drug uptake of 0.033 nmol/mg. Moreover, the Activity result in the data set on HEK-293T [3] is recorded as “Non-toxic”. Besides, the inhibition entry (in [4]; with Onchocerca volvulus [7]; in the data set with Entamoeba histolytica) was “inactive” each time. The outcome in the data set on HEK-293T [5] was Active. For the same compound, on Chitinase [6], the IC50 amounted to 3.57 µM. The Drug metabolism entry is “metabolite_detected” in the data set on Caenorhabditis elegans [13] and “metabolite_notdetected” with Caenorhabditis elegans [14].
Take `Cc1c2[nH]c3ccccc3c2cc[n+]1Cc1ccccc1`: the inhibition result in [1] is “inactive”.
Turning to `Cc1[nH]ccc2c1[nH]c1cc(=O)ccc12` [HARMOL], the inhibition at 10 µM in the data set on Onchocerca volvulus [2] was 61%. Further, the inhibition result (in data set [4]; in the data set on Entamoeba histolytica) was “inactive” throughout. Further, the result in the data set on HEK-293T [5] was Active. In addition, the IC50 on Chitinase [6] is 7.08 µM.
`c1ccc2c(c1)[nH]c1cnccc12` [NORHARMANE]: the inhibition result in the data set on Onchocerca volvulus [2] is “inactive”. Further, the result in the data set with HEK-293T [5] was inactive. Besides, on Chitinase [6], the IC50 is 8.46 µM. For the same compound, the outcome with Onchocerca volvulus [12] was Active.
For the compound `O=S(=O)(Nc1ccccc1)c1ccc2[nH]c3cnccc3c2c1`, the inhibition result in data set [1] is “inactive”.
With `Cc1ccc(NS(=O)(=O)c2ccc3[nH]c4cnccc4c3c2)cc1`, the inhibition result in [1] is “inactive”.
As for `Cc1c2[nH]c3ccccc3c2cc[n+]1Cc1ccc(Cl)cc1`, the inhibition entry in data set [9] was “inactive”.
With `COc1ccc2c3ccnc(C)c3n(CC3CC3)c2c1`, the inhibition result in data set [1] was “inactive”.
As to `COc1ccc2c3ccnc(C)c3n(Cc3ccc(Cl)cc3)c2c1`, in data set [1], the inhibition result was “inactive”.
`Cc1nccc2c3ccccc3n(C)c12`: the inhibition result in data set [1] was “inactive”.
`O=S(=O)(NC1CCCC1)c1ccc2[nH]c3cnccc3c2c1`: the inhibition entry in data set [1] is “inactive”.
Still for that read-out and setting: the result for `Cc1c2[nH]c3ccccc3c2cc[n+]1Cc1ccc(C(F)(F)F)cc1` reads “inactive”.
In the case of `Cc1nccc2c1[nH]c1cc(OCc3ccc(Cl)cc3)ccc12`, in data set [1], the inhibition entry was “inactive”.
For the compound `Cc1nccc2c3ccccc3n(Cc3ccccc3)c12`, the inhibition entry in data set [1] is “inactive”.
